# Test: LAP4-GFP expression modulators in yeast, confirmation, cell-based, cherry picks, flow cytometry, mother/daughter gates (AID 2271);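 note: ratio of sample to DMSO plate mean so 100% equals DMSO level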
# Conditions: S. cerevisiae LAP4-GFP strain, 3 h, measured here: daughter cell gate response, at 10 µM, stronger effect = higher value, 100 means same as DMSO control
# Summary of the method: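 Material: Alexa 633-stained baker's yeast GFP-fusion strain; Compound dosing: single test-compound dose, 10 µM final; Incubation: 30 °C, 3 h compound incubation, rotating; Detection: HT flow cytometry, GFP fluorescence channel; Control set: positive rapamycin (400 ng/mL), negative DMSO.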
row,Structure (SMILES),GFP response relative to DMSO [%]
1,O=C(c1ccccc1F)N1CCN(c2ccccc2)CC1,101
2,O=C(C1CCN(Cc2nc(Cc3cccc(F)c3)no2)CC1)N1CCOCC1,100
3,COC(=O)c1ccc(/C=N\NC(=O)c2ccc(C)cc2Cl)cc1,94.4
4,CCNC(=O)c1ccccc1-c1nc(-c2ccccc2Cl)no1,97.5
5,O=C(OCC(=O)N1CCN(C(=O)c2ccco2)CC1)c1cc(-c2ccc(Cl)c(Cl)c2Cl)nc2ccccc12,99.2
6,c1ccc(CSc2ccc(-c3ccccn3)nn2)cc1,104
7,N#C/C(=C\c1c(N2CCCCCC2)nc2ccccn2c1=O)C(=O)NCc1ccco1,96
8,Cc1ccc(Nc2c(-c3ccccn3)nc3ccc(C)cn23)cc1,137
9,Cc1ccc(-c2csc3ncn(Cc4ccc(C(=O)O)cc4)c(=O)c23)cc1C,114
10,CCOC(=O)c1ccc(NC(=O)CCc2nc(-c3ccc(Cl)cc3)no2)cc1,99.2
11,O=C(Nc1cc(Sc2ccccn2)cc([N+](=O)[O-])c1)c1ccc([N+](=O)[O-])cc1,101
12,O=C1c2ccccc2C(=O)N1OS(=O)(=O)c1ccc(F)cc1,129
13,Cc1ccc(N2CCN(C(=O)c3ccccc3Br)CC2)c(C)c1,92.8
14,CCCc1[nH]nc2c1C1(C(=O)N(C(C)C)c3ccccc31)C(C#N)=C(N)O2 (centres undefined),104
15,O=C1c2cccc3c([N+](=O)[O-])ccc(c23)C(=O)N1O,250
16,COC(=O)Cn1nc(-c2ccccc2)c2cc(Cl)ccc21,104
17,O=C1C(Cl)=C(NCCc2ccccc2)C(=O)N1CCc1ccccc1,107
18,O=c1c(-c2ccc(Cl)cc2)[n+]([O-])c2ccccc2n1O,141
19,CCc1ccccc1OCc1nnc(N)s1,99.1
20,Cc1ccc(/C=C2/SC(=S)N(C3CCCCC3)C2=O)o1,145
21,O=C(Cn1cc(/C=C\[N+](=O)[O-])c2ccccc21)Nc1ccccc1,94.4
22,Cc1nnc(NC(=O)c2ccc(S(=O)(=O)N3CCCCCC3)cc2)o1,97.5

# Same assay, conditions: S. cerevisiae LAP4-GFP strain, 3 h, measured here: mother cell gate response, at 10 µM, stronger effect = higher value, 100 means same as DMSO control
row,Structure (SMILES),GFP response relative to DMSO [%]
1,O=C(COC(=O)c1n[nH]c2ccccc12)c1cccc(Br)c1,99.5
2,Cc1c(C(=O)Nc2ccccc2)cnn1-c1ccccc1,105
3,Oc1c(CN2CCN(c3ccccc3)CC2)cc(Br)c2cccnc12,231
4,NC(=O)c1ccccc1-c1nc(-c2ccccc2)no1,102
5,CC(C(=O)O)n1nc(-c2ccccc2)c2ccccc21 (centres undefined),97.3
6,COc1cc(/C=C2/N=C(c3ccccc3)OC2=O)c(F)cc1OCc1ccccc1,98.4
7,COc1ccc(-c2nn(-c3ccccc3)cc2C(=O)NC(=S)NNC(=O)c2ccncc2)cc1,105
8,CCOC(=O)Cc1csc(NC(=O)CCCCCN2C(=O)c3cccc4cccc(c34)C2=O)n1,89.7
9,COC(=O)c1ccc(/C=C/C(=O)c2cccc(OC)c2)cc1,116
10,Cc1[nH][nH]c(=O)c1C(c1ccc(N(C)C)c(Br)c1)c1c(C)[nH][nH]c1=O,114
11,Cc1ccc(CCN2CC(C(=O)NCCCN(C)Cc3ccccc3)CC2=O)cc1 (centres undefined),100
12,COc1ccc(NC(=O)C2CCN(S(=O)(=O)c3ccc(OC)c(OC)c3)CC2)c(OC)c1,102
13,CN1CCc2c(sc3c2C(=O)NC(c2ccc4c(c2)OCO4)N3)C1 (centres undefined),98.5
14,Nc1cccnc1S(=O)(=O)c1ccccc1,95.2
15,N#Cc1ccccc1Cn1cc(/C=C/[N+](=O)[O-])c2ccccc21,134
16,CN(c1ccccc1)S(=O)(=O)c1ccc(C(=O)Nc2nnc(-c3ccc(F)cc3)o2)cc1,120
17,Cc1ccc(C)c(N2CCN(C(=O)c3ccccc3Br)CC2)c1,100
18,CCOC(=O)C(=CNNc1cccc(Cl)c1)C(=O)OCC,137
19,O=C(c1ccccc1F)N1CCN(c2ccccc2)CC1,98.3
20,O=C(C1CCN(Cc2nc(Cc3cccc(F)c3)no2)CC1)N1CCOCC1,97.2
21,COC(=O)c1ccc(/C=N\NC(=O)c2ccc(C)cc2Cl)cc1,95.1
22,CCNC(=O)c1ccccc1-c1nc(-c2ccccc2Cl)no1,104
23,O=C(OCC(=O)N1CCN(C(=O)c2ccco2)CC1)c1cc(-c2ccc(Cl)c(Cl)c2Cl)nc2ccccc12,104
24,c1ccc(CSc2ccc(-c3ccccn3)nn2)cc1,106
25,N#C/C(=C\c1c(N2CCCCCC2)nc2ccccn2c1=O)C(=O)NCc1ccco1,92.9
26,Cc1ccc(Nc2c(-c3ccccn3)nc3ccc(C)cn23)cc1,153
27,Cc1ccc(-c2csc3ncn(Cc4ccc(C(=O)O)cc4)c(=O)c23)cc1C,120
